Data: ChEMBL document CHEMBL3272180, “A conformational study of beta-phenethanolamine receptor sites. 8. Pharmacological study of 3-isopropylamino-2-phenyl-trans-2-decalols” (1976)
Activity calls are given as the source filed them. The calls are words filed in the database; no cut-off is given here.

Tests used:
Canis familiaris [1] = experiment: Reduction of systolic blood pressure in mongrel dog at 1 to 2 mg/kg, iv up to 30 mins by electrocardiograph analysis in presence of alpha-blocker phenoxybenzamine; format: functional, Canis lupus familiaris, Artery; conditions: dose mg/kg 1-2
Summary of the method: (§1)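 Dogs pretreated with phenoxybenzamine 3 mg/kg as α-blocker, blockade checked with […]. Test agents given iv (1–2 mg/kg) via a femoral vein cannula, washed in with 0.5 ml saline; tracheotomized animals. Systolic, diastolic and pulse pressure followed over an initial 30-sec phase and a second phase of about 30 min.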

Rattus norvegicus [2] = species: Rattus norvegicus; experiment: (§2) Potentiation of D(-)-norepinephrine-induced contraction in reserpine-treated Sprague-Dawley rat vas deferens assessed as contraction level at 1 x 10^-4 M relative to norepinephrine; format: functional
Summary of the method: (§3)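 Rats were reserpinized with 5 mg/kg ip 24 hr before the experiment. Vasa deferentia were then set up in Tyrode's solution at 37°, gassed with 95% O2/5% CO2. Cumulative NE curves over 3×10^-7 to 3×10^-5 M, with test agent present. Isotonic contractions recorded kymographically. Response as percent of NE cumulative maximum; mean ± SE; t test.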

Canis familiaris [3] = experiment: Reduction of diastolic blood pressure in mongrel dog at 1 to 2 mg/kg, iv up to 30 mins by electrocardiograph analysis in presence of alpha-blocker phenoxybenzamine; format: functional, Canis lupus familiaris, Artery; conditions: dose mg/kg 1-2; summary of the method: as §1
Canis familiaris [4] = experiment: Reduction of diastolic blood pressure in mongrel dog at 1 to 2 mg/kg, iv up to 30 seconds by electrocardiograph analysis in presence of alpha-blocker phenoxybenzamine; format: functional, Canis lupus familiaris, Artery; conditions: dose mg/kg 1-2; summary of the method: as §1
[5] = Induction of norepinephrine release in Sprague-Dawley rat vas deferens at 1 x 10^-4 M after 30 mins by fluorometric analysis; format: functional
Summary of the method: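 Rat vas deferens pieces incubated 30 min in oxygenated Tyrode's with agent at 1×10^-4 M. Total catecholamines then measured fluorometrically by autoanalyzer. Mean ± SE of five experiments; t test vs control.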

Canis familiaris [6] = experiment: Reduction of pulse pressure in mongrel dog at 1 to 2 mg/kg, iv up to 30 mins by electrocardiograph analysis in presence of alpha-blocker phenoxybenzamine; format: functional, Canis lupus familiaris; conditions: dose mg/kg 1-2; summary of the method: as §1
Canis familiaris [7] = experiment: Reduction of pulse pressure in mongrel dog at 1 to 2 mg/kg, iv up to 30 seconds by electrocardiograph analysis in presence of alpha-blocker phenoxybenzamine; format: functional, organism-based; conditions: Canis lupus familiaris; summary of the method: as §1
Vas deferens [8] = experiment: Inhibition of norepinephrine uptake in Sprague-Dawley rat vas deferens at 1 x 10^-4 M after 60 mins by fluorometric analysis; format: functional
Summary of the method: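 Rat vas deferens pieces (50–60 mg, two per rat) incubated free-floating for 60 min at 37° in oxygenated Tyrode's with NE 1.5×10^-7 M, with or without test agent at 1×10^-4 M. Tissue then washed three times for 5 sec, and total catecholamines estimated fluorometrically by autoanalyzer. Mean ± SE of five experiments; t test vs control.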

[9] = Potentiation of D(-)-norepinephrine-induced contraction in Sprague-Dawley rat vas deferens assessed as contraction level at 1 x 10^-2 M relative to norepinephrine; format: functional
Canis familiaris [10] = experiment: Reduction of blood pressure in mongrel dog at 1 to 2 mg/kg, iv by electrocardiograph analysis; format: functional, organism-based; conditions: Canis lupus familiaris
Summary of the method: (§4)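 Dog blood pressure recorded after iv injection via a right femoral vein cannula (1–2 mg/kg), each dose washed in with 0.5 ml saline. Where stated, β blockade with propranolol 2 mg/kg, checked for adequacy with […].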

[11] = Potentiation of D(-)-norepinephrine-induced contraction in Sprague-Dawley rat vas deferens assessed as contraction level at 1 x 10^-4 M relative to norepinephrine; format: functional
Summary of the method: (§5)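 Isolated vasa deferentia from male Sprague–Dawley rats (300–350 g) in a 10-ml bath of Tyrode's solution, 37°, gassed with 95% O2/5% CO2. Cumulative NE dose-response curves over 3×10^-7 to 3×10^-5 M, with test agent at 1×10^-4 or 1×10^-3 M. Isotonic contractions recorded kymographically, 5 min between contractions after washout. Response expressed as percent of NE cumulative maximum (=100%), calculated per preparation. PD2 given as mean ± SE of ten curves; t test.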

Canis familiaris [12] = experiment: Reduction of blood pressure in mongrel dog at 1 to 2 mg/kg, iv by electrocardiograph analysis in presence of propranolol; format: functional, organism-based; conditions: Canis lupus familiaris; summary of the method: as §4
Oryctolagus cuniculus [13] = species: Oryctolagus cuniculus; experiment: Inhibition of spontaneous contractions in isolated rabbit atria at 1 x 10^-4 M; format: functional; conditions: Cardiac atrium
Canis familiaris [14] = experiment: Reduction of blood pressure in iv dosed mongrel dog by electrocardiograph analysis in presence of hexamethonium and atropine; format: functional, organism-based; conditions: Canis lupus familiaris
Canis familiaris [15] = experiment: Reduction of systolic blood pressure in mongrel dog at 1 to 2 mg/kg, iv up to 30 seconds by electrocardiograph analysis in presence of alpha-blocker phenoxybenzamine; format: functional, Canis lupus familiaris, Artery; conditions: dose mg/kg 1-2; summary of the method: as §1
Rattus norvegicus [16] = species: Rattus norvegicus; experiment: Potentiation of D(-)-norepinephrine-induced contraction in reserpine-treated Sprague-Dawley rat vas deferens at 1 x 10^-2 M relative to control; format: functional, tissue-based; summary of the method: as §3
Rattus norvegicus [17] = species: Rattus norvegicus; experiment: (§6) Potentiation of D(-)-norepinephrine-induced contraction in reserpine-treated Sprague-Dawley rat vas deferens assessed as contraction level at 1 x 10^-3 M relative to norepinephrine; format: functional; summary of the method: as §3
Oryctolagus cuniculus [18] = species: Oryctolagus cuniculus; experiment: Inhibition of spontaneous contractions in isolated rabbit atria at 1 x 10^-3 M; format: functional; conditions: Cardiac atrium
Canis familiaris [19] = experiment: Increase in diastolic blood pressure in mongrel dog at 2 mg/kg, iv by electrocardiograph analysis; format: functional, Canis lupus familiaris, Artery
Canis familiaris [20] = experiment: Reduction of systolic blood pressure in mongrel dog at 2 mg/kg, iv by electrocardiograph analysis in presence of alpha-blocker phenoxybenzamine; format: functional, organism-based; design: dose 2 mg/kg; conditions: Canis lupus familiaris, Artery
Canis familiaris [21] = experiment: Induction of beta-adrenergic response in mongrel dog at 2 mg/kg, iv by electrocardiograph analysis; format: functional, organism-based; design: dose 2 mg/kg; conditions: Canis lupus familiaris
Canis familiaris [22] = experiment: Increase in systolic blood pressure in mongrel dog at 2 mg/kg, iv by electrocardiograph analysis; format: functional, Canis lupus familiaris, Artery
Canis familiaris [23] = experiment: Increase in pulse pressure in mongrel dog at 2 mg/kg, iv by electrocardiograph analysis; format: functional, Canis lupus familiaris
Canis familiaris [24] = experiment: Induction of beta-adrenergic response in mongrel dog at 2 mg/kg, iv by electrocardiograph analysis in presence of propranolol; format: functional, organism-based; design: dose 2 mg/kg; conditions: Canis lupus familiaris
Canis familiaris [25] = experiment: Reduction of diastolic blood pressure in mongrel dog at 2 mg/kg, iv by electrocardiograph analysis in presence of alpha-blocker phenoxybenzamine; format: functional, organism-based; design: dose 2 mg/kg; conditions: Canis lupus familiaris, Artery
Canis familiaris [26] = experiment: Reduction of pulse pressure in mongrel dog at 2 mg/kg, iv by electrocardiograph analysis in presence of alpha-blocker phenoxybenzamine; format: functional, organism-based; design: dose 2 mg/kg; conditions: Canis lupus familiaris
Oryctolagus cuniculus [27] = species: Oryctolagus cuniculus; experiment: Increase in spontaneous contractions in isolated rabbit atria at 1 x 10^-4 M; format: functional; conditions: Cardiac atrium
Vas deferens [28] = experiment: Inhibition of D(-)-norepinephrine-induced contraction in Sprague-Dawley rat vas deferens assessed as contraction level at 1 x 10^-3 M relative to norepinephrine; format: functional; design: scale not given: the % may be the effect or the level left; summary of the method: as §5
[29] = as §2; format: functional; summary of the method: as §3
[30] = as §6; format: functional; summary of the method: as §3

| SMILES | Activity (Rattus norvegicus [2]) | Activity [5] | Activity (Vas deferens [8]) | Activity (Canis familiaris [10]) | Activity [11] | Activity (Rattus norvegicus [16]) | Activity (Rattus norvegicus [17]) | inhibition (Oryctolagus cuniculus [18]) | Activity (Oryctolagus cuniculus [27]) | Activity (Vas deferens [28]) | other results |
| --- | --- | --- | --- | --- | --- | --- | --- | --- | --- | --- | --- |
| CC(C)N[C@@H](C)[C@H](O)c1ccccc1 | Active | 7 µg/g | 9.2 µg/g | Active | 158% | Active | Active | – | – | – | Activity (Canis familiaris [1]): 15 mmHg; Activity (Canis familiaris [3]): 30 mmHg; Activity (Canis familiaris [4]): 50 mmHg; Activity (Canis familiaris [6]): 15 mmHg; Activity (Canis familiaris [7]): Active; Activity [9]: 90%; Activity (Canis familiaris [12]): Active; inhibition (Oryctolagus cuniculus [13]): Active; Activity (Canis familiaris [14]): Active; Activity (Canis familiaris [15]): 50 mmHg |
| CC(C)N[C@H](C)[C@H](O)c1ccccc1 | Active | 7.4 µg/g | 9.3 µg/g | Active | 145% | Active | Active | Active | – | – | Activity [9]: 70% |
| CN[C@@H](C)[C@H](O)c1ccccc1 [EPHEDRINE] | – | – | – | – | – | – | – | – | – | – | Activity (Canis familiaris [19]): 40 mmHg; Activity (Canis familiaris [20]): inactive; Activity (Canis familiaris [21]): Active; Activity (Canis familiaris [22]): 40 mmHg; Activity (Canis familiaris [23]): 40 mmHg; Activity (Canis familiaris [24]): inactive; Activity (Canis familiaris [25]): inactive; Activity (Canis familiaris [26]): inactive |
| CC(C)N[C@H]1C[C@@H]2CCCC[C@H]2C[C@@]1(O)c1ccccc1 | Active | 7.8 µg/g | 9.6 µg/g | Active | 96% | Active | Active | Active | Active | 10% | Activity (Canis familiaris [1]): 15 mmHg; Activity (Canis familiaris [3]): 30 mmHg; Activity (Canis familiaris [4]): 50 mmHg; Activity (Canis familiaris [6]): 15 mmHg; Activity (Canis familiaris [7]): Active; Activity (Canis familiaris [12]): Active; Activity (Canis familiaris [15]): 50 mmHg |
| CC(C)N[C@@H]1C[C@@H]2CCCC[C@H]2C[C@]1(O)c1ccccc1 | Active | 7.7 µg/g | 9.3 µg/g | Active | 128% | Active | Active | – | – | 85% | inhibition (Oryctolagus cuniculus [13]): Active |
| CC(C)N[C@H]1C[C@@H]2CCCC[C@H]2C[C@]1(O)c1ccccc1 | – | 7.9 µg/g | 9.1 µg/g | Active | 132% | Active | – | Active | Active | 88% | Activity [29]: 130%; Activity [30]: 84% |
| CC(C)N[C@@H]1C[C@@H]2CCCC[C@H]2C[C@@]1(O)c1ccccc1 | Active | 8.1 µg/g | 9.5 µg/g | Active | 94% | Active | Active | Active | Active | 16% | – |
